The structures appear in SMILES notation.

In data set [1] the target is human 5-HT2b receptor (Homo sapiens, UniProt P41595). Kind of data set: 5-HT2bR competitive radioligand binding, [125I].
The test system of data set [2] is neurology patients / AD patients. As to conditions: ref 1-8 of Supporting Data; cited from earlier work.
The subject of data set [3] is h5-HT2b and m5-HT2b. Kind of data set: Gq activation and β-arrestin-1 recruitment, statements covering both species. Format: cell-based, human and mouse. Conditions: absence of an activator. Put shortly:
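Human and mouse 5-HT2b receptors were tested in cells. Serotonin-driven Gq activation and β-arrestin-1 recruitment were read across increasing test compound concentrations. The same read-outs were taken with vehicle and no activator to capture basal (inverse agonist) activity. Data are mean ± SEM of three to four independent experiments, each in duplicate or triplicate. EC50 and Emax were derived.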

Sequence of human 5-HT2b receptor (P41595 whole entry): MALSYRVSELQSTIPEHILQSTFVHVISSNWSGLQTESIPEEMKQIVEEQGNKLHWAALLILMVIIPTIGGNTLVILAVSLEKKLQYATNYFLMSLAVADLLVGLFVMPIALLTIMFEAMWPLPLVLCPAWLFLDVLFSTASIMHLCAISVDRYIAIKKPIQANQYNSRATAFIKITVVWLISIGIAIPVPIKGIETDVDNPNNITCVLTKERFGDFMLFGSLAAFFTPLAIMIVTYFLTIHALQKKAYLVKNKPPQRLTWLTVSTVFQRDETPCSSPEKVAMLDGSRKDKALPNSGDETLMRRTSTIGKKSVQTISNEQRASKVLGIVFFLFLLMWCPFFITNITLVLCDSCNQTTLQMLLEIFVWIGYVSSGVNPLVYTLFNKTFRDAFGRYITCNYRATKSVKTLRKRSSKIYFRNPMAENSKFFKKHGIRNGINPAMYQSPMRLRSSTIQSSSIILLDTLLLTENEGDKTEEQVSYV

In data set [1], `Cc1cc(-c2ccccc2)nnc1NCCN1CCOCC1` [minaprine] came in with a 50% inhibitory concentration (IC50) of 863 ± 8 nM. In addition, the “Risk for cardiotoxicity, drowsiness, or weight gain” value in data set [2] is “low risk”.

For the compound `Cc1nc2n(c(=O)c1CCN1CCC(c3noc4cc(F)ccc34)CC1)CCCC2` [risperidone], the “Basal (constitutive) 5-HT2bR activity” value in data set [3] is “inhibited basal 5‐HT2bR”.

Usually IC50 stands for the concentration at which inhibition is half-maximal.

The values are drawn from publication PMC11947739 (Alzheimer's & Dementia : Translational Research & Clinical …, 2025).
